In ChEMBL document CHEMBL1177730, “Bivalent diketopiperazine-based tropomysin receptor kinase C (TrkC) antagonists” (J Med Chem, 2010) one finds inhibition and Activity data, which are given here for one compound.

The source made the active and inactive calls. No cut-off for these calls is given here.

As usually defined, the inhibition is the drop in the measured response relative to a control, in per cent.

In data set [1] the target is NT-3 growth factor receptor (Homo sapiens) (UniProt Q16288). Description: Antagonist activity at human TrkC expressed in mouse NIH/3T3 cells assessed as inhibition of NT3-induced cytoprotection at 20 uM by MTT assay relative to NT3. Format: functional, cell-based. As to conditions: NIH3T3. In outline:
(§1)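 Survival of NIH-3T3 cells expressing TrkA, TrkC or IGF-1R was measured by MTT in serum-free medium. Medium held the matching growth factor (NGF for TrkA, NT-3 for TrkC, IGF-1 for IGF-1R) at optimal 10 nM or sub-optimal 0.2 nM, ± compound at 20 μM. Survival was expressed relative to optimal growth factor-mediated survival (100%); average ± sd.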

The target in data set [2] is High affinity nerve growth factor receptor (Homo sapiens) (UniProt P04629). In words: Antagonist activity at human TrkA expressed in mouse NIH/3T3 assessed as inhibition of NGF-induced cytoprotection at 20 uM by MTT assay relative to NGF. Format: functional, cell-based. The note with it: NIH3T3. The essentials:
as §1

The target in data set [3] is Insulin-like growth factor 1 receptor (Homo sapiens) (UniProt P08069). In words: Antagonist activity at human IGF1R expressed in mouse NIH/3T3 cells assessed as inhibition of IGF-induced cytoprotection at 20 uM by MTT assay relative to IGF. The format is functional, cell-based. As to conditions: NIH3T3. The essentials:
as §1
(In general: Formazan colour is commonly taken as a measure of viable cells.)

The subject of a further data set is NIH3T3. Description: Cytotoxicity against mouse NIH/3T3 cells by MTT assay. Format: cell-based.
For data set [4], the target named is NT-3 growth factor receptor (Homo sapiens) (UniProt Q16288). In words: Antagonist activity at human TrkC expressed in mouse NIH/3T3 cells assessed as decrease in NT3-induced TrkC-pTyr level at 20 uM after 20 mins by Western blotting. The format is functional, cell-based. The note with it: NIH3T3. Details: scale not given: the % may be the effect or the level left. The essentials: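 NIH3T3-TrkC cells were exposed to NT-3 (2 nM) ± compound (20 μM) for 20 min. Detergent lysates were Western blotted with anti-pTyr mAb 4G10 and anti-phospho-MAPK, then re-blotted for actin to normalise loading. Bands were quantified by densitometry.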
NT-3 growth factor receptor (Homo sapiens), sequence (Q16288 32-839 limits assumed): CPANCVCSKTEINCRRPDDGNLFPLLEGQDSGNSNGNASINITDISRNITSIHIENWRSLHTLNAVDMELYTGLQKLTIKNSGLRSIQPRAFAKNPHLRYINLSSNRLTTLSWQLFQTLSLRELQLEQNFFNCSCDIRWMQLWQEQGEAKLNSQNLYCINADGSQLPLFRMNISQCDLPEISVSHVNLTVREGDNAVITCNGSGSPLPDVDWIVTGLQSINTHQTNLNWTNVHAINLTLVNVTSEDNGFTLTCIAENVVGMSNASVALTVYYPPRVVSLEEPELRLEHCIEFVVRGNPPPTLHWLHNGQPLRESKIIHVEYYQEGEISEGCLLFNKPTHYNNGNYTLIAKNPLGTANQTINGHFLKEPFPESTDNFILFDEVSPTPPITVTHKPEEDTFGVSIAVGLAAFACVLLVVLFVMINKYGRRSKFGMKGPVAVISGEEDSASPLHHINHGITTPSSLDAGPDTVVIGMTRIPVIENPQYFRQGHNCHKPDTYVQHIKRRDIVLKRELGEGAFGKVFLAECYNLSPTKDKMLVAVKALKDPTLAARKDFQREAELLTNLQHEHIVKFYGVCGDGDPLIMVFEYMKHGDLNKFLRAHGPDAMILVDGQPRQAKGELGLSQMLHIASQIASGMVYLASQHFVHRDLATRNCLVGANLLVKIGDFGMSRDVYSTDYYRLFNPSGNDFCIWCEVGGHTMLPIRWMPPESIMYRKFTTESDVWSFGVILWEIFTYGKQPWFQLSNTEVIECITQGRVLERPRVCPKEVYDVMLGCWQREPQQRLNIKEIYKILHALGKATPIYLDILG
A general note: A western blot detects proteins with antibodies after separation by electrophoresis.

In data set [5] the target is High affinity nerve growth factor receptor (Homo sapiens) (UniProt P04629). Description: Antagonist activity at human TrkA expressed in mouse NIH/3T3 cells assessed as decrease in NGF-induced tyrosin phosphorylation at 20 uM after 20 mins by Western blotting. Format: functional, cell-based. The note with it: NIH3T3.
High affinity nerve growth factor receptor (Homo sapiens), sequence (P04629 33-796 limits assumed): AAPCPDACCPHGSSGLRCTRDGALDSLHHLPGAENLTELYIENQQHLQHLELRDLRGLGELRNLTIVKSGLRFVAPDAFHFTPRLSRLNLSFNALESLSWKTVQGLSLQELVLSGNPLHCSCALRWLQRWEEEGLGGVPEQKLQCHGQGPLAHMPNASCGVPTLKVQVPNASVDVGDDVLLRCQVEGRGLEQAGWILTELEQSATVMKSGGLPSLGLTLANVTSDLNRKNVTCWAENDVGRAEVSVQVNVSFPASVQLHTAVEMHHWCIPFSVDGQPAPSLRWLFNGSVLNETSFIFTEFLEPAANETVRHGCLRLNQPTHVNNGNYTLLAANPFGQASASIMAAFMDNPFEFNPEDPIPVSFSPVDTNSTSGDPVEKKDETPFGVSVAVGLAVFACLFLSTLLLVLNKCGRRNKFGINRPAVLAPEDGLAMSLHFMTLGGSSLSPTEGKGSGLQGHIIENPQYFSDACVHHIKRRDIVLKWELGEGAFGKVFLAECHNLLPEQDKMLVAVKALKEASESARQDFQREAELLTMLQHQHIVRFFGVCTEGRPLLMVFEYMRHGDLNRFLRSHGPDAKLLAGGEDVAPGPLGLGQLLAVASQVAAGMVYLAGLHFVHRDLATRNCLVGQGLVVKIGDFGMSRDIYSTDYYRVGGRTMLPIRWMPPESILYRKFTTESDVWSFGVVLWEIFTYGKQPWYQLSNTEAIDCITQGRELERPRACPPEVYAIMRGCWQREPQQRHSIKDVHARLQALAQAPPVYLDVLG
Data set [6] concerns the target Insulin-like growth factor 1 receptor (Homo sapiens) (UniProt P08069). Description: Antagonist activity at human IGF1R expressed in mouse NIH/3T3 cells assessed as decrease in IGF-induced tyrosin phosphorylation at 20 uM after 20 mins by Western blotting. The format is functional, cell-based. As to conditions: NIH3T3.
For data set [7], the target named is NT-3 growth factor receptor (Homo sapiens) (UniProt Q16288). Description: Binding affinity at human TrkC expressed in mouse NIH/3T3 cells by FACS analysis. The note with it: NIH3T3. Format: cell-based. The essentials:
(§2)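 Stably transfected NIH-3T3 cells expressing the indicated receptor were incubated at 4 °C with biotin-tagged ligand (50 μM), then with fluorescein-avidin. After washing, cells were analysed by flow cytometry. Background mean channel fluorescence of NIH-IGF-1R cells was subtracted to give specific binding. Mean ± SEM, n = 3 independent experiments.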

The target in data set [8] is High affinity nerve growth factor receptor (Homo sapiens) (UniProt P04629). Description: Binding affinity to human TrkA expressed in mouse NIH/3T3 cells by FACS analysis. Format: cell-based. As to conditions: NIH3T3. In outline: as §2
In general terms: Flow cytometry measures light scatter and fluorescence of single cells or particles in a stream.

The target of data set [9] is Insulin-like growth factor 1 receptor (Homo sapiens) (UniProt P08069). Description: Binding affinity to human IGF1R expressed in mouse NIH/3T3 cells by FACS analysis. The format is cell-based. The note with it: NIH3T3.
Insulin-like growth factor 1 receptor (Homo sapiens), sequence (P08069 31-736 limits assumed): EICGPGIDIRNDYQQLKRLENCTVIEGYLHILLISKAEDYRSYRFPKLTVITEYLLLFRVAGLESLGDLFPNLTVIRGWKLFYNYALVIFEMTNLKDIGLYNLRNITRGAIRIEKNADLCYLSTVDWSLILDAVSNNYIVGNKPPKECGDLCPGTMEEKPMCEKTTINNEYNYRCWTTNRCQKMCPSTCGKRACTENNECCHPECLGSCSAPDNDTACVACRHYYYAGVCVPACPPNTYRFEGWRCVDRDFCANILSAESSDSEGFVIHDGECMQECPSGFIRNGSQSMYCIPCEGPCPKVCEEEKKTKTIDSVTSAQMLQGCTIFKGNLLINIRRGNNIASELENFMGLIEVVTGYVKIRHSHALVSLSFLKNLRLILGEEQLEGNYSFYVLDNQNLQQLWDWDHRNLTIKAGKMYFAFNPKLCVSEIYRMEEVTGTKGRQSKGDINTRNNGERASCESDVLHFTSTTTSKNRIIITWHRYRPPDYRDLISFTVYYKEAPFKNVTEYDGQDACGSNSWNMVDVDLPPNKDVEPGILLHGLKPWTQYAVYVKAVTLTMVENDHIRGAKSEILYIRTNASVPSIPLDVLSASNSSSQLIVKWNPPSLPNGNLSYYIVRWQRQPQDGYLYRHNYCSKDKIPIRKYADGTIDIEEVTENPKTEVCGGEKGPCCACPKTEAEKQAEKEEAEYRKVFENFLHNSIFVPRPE
Insulin-like growth factor 1 receptor (Homo sapiens), sequence (P08069 741-1367 limits assumed): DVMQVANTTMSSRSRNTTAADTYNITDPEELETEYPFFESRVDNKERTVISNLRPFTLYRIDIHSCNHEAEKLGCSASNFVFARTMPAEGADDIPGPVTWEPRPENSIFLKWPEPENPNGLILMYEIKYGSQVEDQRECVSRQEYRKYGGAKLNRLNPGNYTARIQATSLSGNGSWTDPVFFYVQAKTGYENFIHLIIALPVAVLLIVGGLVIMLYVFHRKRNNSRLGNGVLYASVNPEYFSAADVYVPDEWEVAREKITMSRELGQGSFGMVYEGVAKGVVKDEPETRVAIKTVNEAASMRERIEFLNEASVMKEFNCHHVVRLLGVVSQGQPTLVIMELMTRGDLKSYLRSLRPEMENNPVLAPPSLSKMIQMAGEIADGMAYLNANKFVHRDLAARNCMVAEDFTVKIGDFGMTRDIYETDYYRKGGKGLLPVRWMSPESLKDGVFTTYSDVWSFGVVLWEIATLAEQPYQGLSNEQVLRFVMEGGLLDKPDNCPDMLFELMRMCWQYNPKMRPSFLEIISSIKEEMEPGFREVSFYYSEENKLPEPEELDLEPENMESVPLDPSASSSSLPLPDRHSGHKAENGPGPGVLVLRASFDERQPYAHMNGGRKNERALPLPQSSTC
Data set [10] addresses Tumor necrosis factor receptor superfamily member 16 (p75NTR, NGFR) (Homo sapiens) (UniProt P08138). In words: Binding affinity to human p75 expressed in mouse NIH/3T3 cells by FACS analysis. The note with it: NIH3T3.

Tumor necrosis factor receptor superfamily member 16 (p75NTR, NGFR) (Homo sapiens), sequence (P08138 whole entry, looked up): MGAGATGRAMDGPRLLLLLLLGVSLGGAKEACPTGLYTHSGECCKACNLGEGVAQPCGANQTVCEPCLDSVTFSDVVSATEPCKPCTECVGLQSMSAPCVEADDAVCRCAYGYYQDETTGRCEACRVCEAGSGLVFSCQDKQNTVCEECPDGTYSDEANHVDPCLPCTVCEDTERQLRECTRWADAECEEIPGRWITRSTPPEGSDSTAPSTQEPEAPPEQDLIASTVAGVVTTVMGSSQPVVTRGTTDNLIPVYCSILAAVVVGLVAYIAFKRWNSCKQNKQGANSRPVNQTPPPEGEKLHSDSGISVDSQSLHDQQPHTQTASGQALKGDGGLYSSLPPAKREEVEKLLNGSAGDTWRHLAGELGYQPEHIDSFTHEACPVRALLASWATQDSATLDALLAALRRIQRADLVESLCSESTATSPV

Consider `CN1C(=O)CN([C@@H](CCCCN)C(=O)NCCCCCCCCCCC(=O)N2CCN(c3nc(NCCCC[C@@H]4SC[C@@H]5NC(=O)N[C@@H]54)nc(N4CCN(C(=O)[C@H](CCCCN)N5CC(=O)N(C)[C@@H](CCC(=O)O)C5=O)CC4)n3)CC2)C(=O)[C@@H]1CCC(=O)O`, for which the inhibition in data set [1] amounted to 30%. Besides, the inhibition result in [2] and in data set [3] was “inactive” throughout. In addition, the Activity entry is “Non-toxic” in the data set with NIH3T3 and 40% in data set [4]. In addition, the outcome in data set [5], in data set [6], in data set [8], in data set [9] and in data set [10] was inactive. Also, the outcome in data set [7] was Active.
